Here are results for 20 compounds from PMC2762272 (Bioorganic & medicinal chemistry, 2009).

Each structure is given as a SMILES string. Some results are limits rather than exact numbers.

The subject of assay [1] is murine leukemia (L1210) cells. In words: Cell growth inhibitory activity, L1210. The class given is cell-based. The note with it: Mus musculus, L1210, 48 h, read-out: IC50 L1210. In outline: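 Murine leukemia cells at 300,000-500,000 cells/mL were mixed 1:1 with dilutions of test compound and incubated at 37 °C for two days. Cell number was counted with a Coulter counter. IC50 is the concentration inhibiting proliferation by 50%, taken from dose–response curves as mean ± SE of at least three independent experiments.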

Assay [2] has as its system murine mammary carcinoma (FM3A) cells. Description: Cell growth inhibitory activity, FM3A. The class given is cell-based. The note with it: Mus musculus, 48 h, read-out: IC50 FM3A/0.
In assay [3] the test system is L1210, FM3A, Molt/4, CEM and HeLa cells. Description: Cell growth inhibitory activity, panel of cell lines. The class given is cell-based, murine and human. The following applies: for IC50: read-out: IC50 values, range over the cell lines. In outline:
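Murine L1210 leukemia and FM3A mammary carcinoma cells, and human Molt 4, CEM (T-lymphocyte) and HeLa (cervix carcinoma) cells. Cells were suspended at 300,000–500,000 cells/mL and mixed 1:1 with serial dilutions of test compound. Incubated 2 days at 37 °C, then cell number counted with a Coulter counter. IC50 (50% inhibition of proliferation) was taken from dose–response curves as mean ± SE of ≥3 independent experiments.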

Assay [4] deals with human T-lymphocyte Molt4/C8 cells. Description: Cell growth inhibitory activity, Molt/4. The class given is cell-based. The note with it: Molt4/C8, 48 h, read-out: IC50 Molt4/C8.
For assay [5], the system named is K562 (human chronic myelogenous leukemia) cells. In words: Flow cytometric analysis of cell cycle distribution. The following applies: 24 h, compound at concentration inhibiting 100% cell growth. Format: cell-based.
In assay [6] the test system is human cervix carcinoma (HeLa) cells. Description: Cell growth inhibitory activity, HeLa. Format: cell-based.
In the next assay the test system is bovine brain tubulin. Description: Inhibition of tubulin polymerization. The class given is biochemical.
For assay [7], the system named is K562 (human chronic myelogenous leukemia) cells. Description: Concentration inhibiting 100% cell growth of K562 cells. The class given is cell-based.

As to `COc1ccc(/C=C\c2cc(OC)c(OC)c(OC)c2)cc1O` [CA4, combretastatin A-4], the IC50 in assay [1] amounted to 2.8 ± 1.1 nM.

On to `COc1ccc2c(N)c(C(=O)c3cc(OC)c(OC)c(OC)c3)oc2c1` [Compound 3a], for which the IC50 in assay [1] was 430 ± 40 nM; in assay [2], 280 ± 160 nM; in assay [3], 87 to 430 nM.

With `COc1ccc2c(N(C)C)c(C(=O)c3cc(OC)c(OC)c(OC)c3)oc2c1` [Compound 3b], the IC50 in assay [1] was 65 ± 5 nM; in assay [2] it was 59 ± 5 nM; in assay [3] it was 48 to 78 nM.

For `COc1ccc2cc(C(OC)c3cc(OC)c(OC)c(OC)c3)oc2c1` (stereo not shown) [Compound 4aa, 6-methoxy-2-(methoxy(3,4,5-trimethoxyphenyl)methyl)benzofuran], the IC50 in assay [4] is over 10000 nM.

Turning to `COc1ccc2c3c(oc2c1)C(=O)c1cc(OC)c(OC)c(OC)c1-3` [Compound 4ac, 3,8,9,10-tetramethoxy-6H-benzo[b]indeno[1,2-d]furan-6-one], the IC50 in assay [4] was over 10000 nM. Further, the “antiproliferative activity (in words)” value in assay [3] (five cell lines) is “completely inactive”.

Turning to `COc1cc(C(=O)c2cc3c(OC)cccc3o2)cc(OC)c1OC` [Compound 4b, (4-Methoxybenzofuran-2-yl)(3,4,5-trimethoxyphenyl)methanone], the “sub-G0–G1 peak (apoptotic peak, A)” value in assay [5] was 20–44%.

As for `COc1ccc2cc(C(=O)c3cc(OC)c(OC)c(OC)c3)oc2c1` [Compound 4d, (6-Methoxybenzofuran-2-yl)(3,4,5-trimethoxyphenyl)methanone], the IC50 in assay [3] was 59 to 110 nM.

In the case of `COc1cc(C(=O)c2cc3cc(Cl)ccc3o2)cc(OC)c1OC` [Compound 4g, (5-Chlorobenzofuran-2-yl)(3,4,5-trimethoxyphenyl)methanone], the IC50 in assay [4] is over 10000 nM.

Consider `COc1cc(C(=O)c2cc3cc(Br)ccc3o2)cc(OC)c1OC` [Compound 4h, (5-Bromobenzofuran-2-yl)(3,4,5-trimethoxyphenyl)methanone], for which the IC50 in assay [4] is over 10000 nM.

As to `COc1cc(C(=O)c2cc3ccc(OC)c(O)c3o2)cc(OC)c1OC` [Compound 4i, (7-Hydroxy-6-methoxybenzofuran-2-yl)(3,4,5-trimethoxyphenyl)methanone], the IC50 in assay [4] was over 10000 nM.

Turning to `COc1cc(C(=O)c2cc3cc(OC)c(OC)c(OC)c3o2)cc(OC)c1OC` [Compound 4k, (5,6,7-Trimethoxybenzofuran-2-yl)(3,4,5-trimethoxyphenyl)methanone], the IC50 in assay [4] is over 10000 nM.

As to `COc1cc(C(=O)c2cc3cc(O)ccc3o2)cc(OC)c1OC` [Compound 4l, (5-Hydroxybenzofuran-2-yl)(3,4,5-trimethoxyphenyl)-methanone], the IC50 in assay [4] is over 10000 nM.

As for `COc1cc(C(=O)c2cc3ccc(O)cc3o2)cc(OC)c1OC` [Compound 4m, (6-Hydroxybenzofuran-2-yl)(3,4,5-trimethoxyphenyl)-methanone], in assay [4], the IC50 was over 10000 nM.

For the compound `COc1cc(C(=O)c2cc3cccc(O)c3o2)cc(OC)c1OC` [Compound 4n, (7-Hydroxybenzofuran-2-yl)(3,4,5-trimethoxyphenyl)-methanone], in assay [4], the IC50 was over 10000 nM.

As for `COc1cc(C(=O)c2oc3cccc(OC)c3c2C)cc(OC)c1OC` [Compound 4p, (4-Methoxy-3-methylbenzofuran-2-yl)(3,4,5-trimethoxyphenyl)methanone], in assay [5], the “effect on cell cycle distribution” value is “accumulate in late S phase” and the “sub-G0–G1 peak (apoptotic peak, A)” value is 20–44%.

`COc1ccc2c(C)c(C(=O)c3cc(OC)c(OC)c(OC)c3)oc2c1` [Compound 4r, (6-Methoxy-3-methylbenzofuran-2-yl)(3,4,5-trimethoxyphenyl)methanone]: the IC50 in assay [3] was in the range of 3 to 27 nM.

With `CCOc1ccc2c(C)c(C(=O)c3cc(OC)c(OC)c(OC)c3)oc2c1` [Compound 4t, (6-Ethoxy-3-methylbenzofuran-2-yl)(3,4,5-trimethoxyphenyl)methanone], the “fold increase of activity relative to 4r” value in assay [6] came out at 2 fold; in assay [3] (L1210, FM3A, Molt/4 and CEM cells), 10 fold. Further, the IC50 in assay [3] lay within 1.2 to 6.3 nM.

As for `COc1cc(C(=O)c2oc3cc(F)ccc3c2C)cc(OC)c1OC` [Compound 4u, (6-Fluoro-3-methylbenzofuran-2-yl)(3,4,5-trimethoxyphenyl)methanone], in the assay on bovine brain tubulin, the “antitubulin polymerization activity (in words)” value is on record as “weak antitubulin polymerization activity”. For the same compound, the “concentration able to inhibit 100% cell growth after 24 h” value in assay [7] was 1.62 µM. Besides, in assay [5], the “effect on cell cycle distribution” value was “accumulate in late S phase” and the “sub-G0–G1 peak (apoptotic peak, A)” value was 20–44%.

For the compound `COc1cc(C(=O)c2oc3ccc(O)cc3c2C)cc(OC)c1OC` [Compound 4w, (5-Hydroxy-3-methylbenzofuran-2-yl)(3,4,5-trimethoxyphenyl)methanone], the “sub-G0–G1 peak (apoptotic peak, A)” value in assay [5] is 20–44%.

In the case of `COc1ccc2cc(C(=S)c3cc(OC)c(OC)c(OC)c3)oc2c1` [Compound 4y, (6-methoxybenzofuran-2-yl)(3,4,5-trimethoxyphenyl)methanethione], in assay [4], the IC50 came out at 100 ± 10 nM.
